Source: ChEMBL document CHEMBL1240384, “Inhibition of Porphyromonas gingivalis biofilm by oxantel” (2010)
In brackets after ≈: the same amount, converted by molar mass. Several values for one entry are separate records, joined by “and”; a condition that tells them apart may be missing. Equal values may be shown once. Each block holds one compound with its values, some of them ahead of it. Activity calls are given as the source filed them. No cut-off for these calls is given here.

Experiments:
Format in all cases: functional
Porphyromonas gingivalis [1] = test: Antimicrobial activity against Porphyromonas gingivalis W50 assessed as mean generation time at 62.5 uM
Procedure, shortened: (§1)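 Planktonic growth of P. gingivalis ATCC 33277 (fimbriated) and W50 (afimbriated) in 96-well plates, starting inoculum ~5.0 × 10^7 CFU per well. MIC determined, and mean generation time measured with DMSO alone or with drug at 31.25 and 62.5 μM. MGT differences were tested at P < 0.05.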

Porphyromonas gingivalis [2] = test: Antimicrobial activity against Porphyromonas gingivalis W50; procedure, shortened: as §1
Porphyromonas gingivalis [3] = test: Antimicrobial activity against Porphyromonas gingivalis W50 assessed as mean generation time at 31.25 uM; procedure, shortened: as §1
Porphyromonas gingivalis [4] = test: Antimicrobial activity against Porphyromonas gingivalis assessed as reduction in average number of microcolony area at 12.5 uM after 18 hrs
Procedure, shortened: (§2)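 Three-channel flow cell inoculated with 1 ml of exponential ATCC 33277 culture at 5 × 10^8 cells/ml, left 1 h, then fed 0.2 ml/min of 5×-diluted supplemented brain heart infusion. At 18 h, 1 ml of 12.5 or 125 μM compound in sterile water (water control) was injected per channel for 30 min, followed by a 10 min medium wash. BacLight in situ, CLSM (63×, 2 μm sections, 488/568 nm), five random images per replicate, COMSTAT analysis; mean ± SD of three biological replicates.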

Porphyromonas gingivalis [5] = test: Antimicrobial activity against Porphyromonas gingivalis assessed as reduction in surface area of substratum occupied by cells at 12.5 uM after 18 hrs; set-up: scale not given: the % may be the effect or the level left; procedure, shortened: as §2
Porphyromonas gingivalis [6] = test: Antimicrobial activity against Porphyromonas gingivalis assessed as surface area/biovolume ratio at 12.5 uM after 18 hrs; procedure, shortened: as §2
Porphyromonas gingivalis [7] = test: Antimicrobial activity against Porphyromonas gingivalis assessed as reduction in average number of microcolonies at 12.5 uM after 18 hrs; procedure, shortened: as §2
Porphyromonas gingivalis [8] = test: Antimicrobial activity against Porphyromonas gingivalis assessed as reduction in surface area of substratum occupied by cells at 125 uM after 18 hrs; set-up: scale not given: the % may be the effect or the level left; procedure, shortened: as §2
Porphyromonas gingivalis [9] = test: Antimicrobial activity against Porphyromonas gingivalis ATCC 33277 assessed as reduction of biofilm formation at 0.1 uM after 24 hrs
Procedure, shortened: (§3)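 Static 96-well biofilm model with P. gingivalis ATCC 33277, grown 24 h with drug. Biofilm mass was quantified by crystal violet. Results are means of 12 replicates, compared with untreated and DMSO controls by one-way ANOVA with Scheffe multiple comparison.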

Porphyromonas gingivalis [10] = test: Antimicrobial activity against Porphyromonas gingivalis ATCC 33277 assessed as reduction of biofilm formation after 24 hrs; procedure, shortened: as §3
Porphyromonas gingivalis [11] = test: Antimicrobial activity against Porphyromonas gingivalis ATCC 33277 assessed as thickness of biofilm at 125 uM after 18 hrs by confocal laser scanning microscopy; procedure, shortened: as §2
Porphyromonas gingivalis [12] = test: Antimicrobial activity against Porphyromonas gingivalis ATCC 33277; procedure, shortened: as §1
Porphyromonas gingivalis [13] = test: Antimicrobial activity against Porphyromonas gingivalis assessed as reduction in thickness of biofilm at 12.5 uM after 18 hrs; procedure, shortened: as §2
Porphyromonas gingivalis [14] = test: Antimicrobial activity against Porphyromonas gingivalis assessed as reduction in biovolume at 12.5 uM after 18 hrs; procedure, shortened: as §2
Porphyromonas gingivalis [15] = test: Antimicrobial activity against Porphyromonas gingivalis ATCC 33277 assessed as mean generation time at 31.25 uM; procedure, shortened: as §1
Porphyromonas gingivalis [16] = test: Antimicrobial activity against Porphyromonas gingivalis ATCC 33277 assessed as reduction of biofilm formation at 125 uM after 24 hrs; procedure, shortened: as §3
Porphyromonas gingivalis [17] = test: Antimicrobial activity against Porphyromonas gingivalis ATCC 33277 assessed as mean generation time at 62.5 uM; procedure, shortened: as §1
Porphyromonas gingivalis [18] = test: Antimicrobial activity against Porphyromonas gingivalis ATCC 33277 assessed as thickness of biofilm at 12.5 uM after 18 hrs by confocal laser scanning microscopy; procedure, shortened: as §2

MIC (Porphyromonas gingivalis [2]): > 3000 µM
SMILES: c1ccc2[nH]c(-c3cscn3)nc2c1 [THIABENDAZOLE]
Activity (Porphyromonas gingivalis [1]): 6.2 h
Activity (Porphyromonas gingivalis [3]): 6.8 h

MIC (Porphyromonas gingivalis [2]): 2800 µM (≈ 617 µg/mL)
SMILES: Cc1ccsc1/C=C/C1=NCCCN1C [MORANTEL]
Activity (Porphyromonas gingivalis [1]): 11.3 h
Activity (Porphyromonas gingivalis [3]): 11 h

MIC (Porphyromonas gingivalis [2]): 112 µM (≈ 24.2 µg/mL)
MIC (Porphyromonas gingivalis [12]): 125 µM (≈ 27 µg/mL)
SMILES: CN1CCCN=C1/C=C/c1cccc(O)c1 [OXANTEL]
Activity (Porphyromonas gingivalis [4]): 124 µm2
Activity (Porphyromonas gingivalis [5]): 33.2%
Activity (Porphyromonas gingivalis [1]): 23.8 h
Activity (Porphyromonas gingivalis [6]): 2.31 µm2/µm3
Activity (Porphyromonas gingivalis [7]): 18.3 count
Activity (Porphyromonas gingivalis [8]): 23.8% and 27%
Activity (Porphyromonas gingivalis [9]): Active
Activity (Porphyromonas gingivalis [10]): Dose-dependent effect
Activity (Porphyromonas gingivalis [11]): Active
Activity (Porphyromonas gingivalis [13]): 0.83 µm
Activity (Porphyromonas gingivalis [3]): 19.2 h
Activity (Porphyromonas gingivalis [14]): 1.44 µm3/µm2
Activity (Porphyromonas gingivalis [15]): 10 h
Activity (Porphyromonas gingivalis [16]): Active
Activity (Porphyromonas gingivalis [17]): 24 h
Activity (Porphyromonas gingivalis [18]): Active

SMILES: Cc1ncc([N+](=O)[O-])n1CCO [METRONIDAZOLE]
Activity (Porphyromonas gingivalis [4]): 102 µm2
Activity (Porphyromonas gingivalis [5]): 27.4%
Activity (Porphyromonas gingivalis [6]): 1.63 µm2/µm3
Activity (Porphyromonas gingivalis [7]): 23.7 count
Activity (Porphyromonas gingivalis [13]): 2.17 µm
Activity (Porphyromonas gingivalis [14]): 2.19 µm3/µm2
